Shown are actives, neighbours in structure and some others; about 5.1% of the full set was active somewhere.
NF-kB neuron act: raises NF-kB expression in human neuronal cells. NF-kB reporter expression; active compounds read high. fold change at 12.5 µM. hit rate 1.6% among 190,000. AID 1239; in the data active = fold change above about 3.3
STAT1 blocker: STAT1 signaling inhibition; NIH 3T3 STAT1-luciferase reporter, IFN-gamma, luminescence; inhibition, % at 5.5 µM; hit rate 0.35% among 200,000;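 active = inhibition above a set limit, the mean inhibition across all tested compounds plus 3 SD, cut at about 34% in these data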;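 note: 0% = IFN-gamma with DMSO and 100% = IFN-gamma with 300 µM nifuroxazide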
STAT3 activator: STAT3 signaling activation. hit rate 0.91% among 190,000. activation (% of control), % at 5.6 µM. U3A cells, IL-6 STAT3-luciferase reporter, luminescence; 100% = signal with IL-6 EC80 alone. AID 871;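 active = activation above the screen-wide mean of compound activation plus 3 SD, cut at about 130% in these data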;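 note: 0% = background luminescence of wells with medium and substrate only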
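Material: STAT3-luciferase reporter U3A cells; Probe or stimulus: IL-6 (33 ng/mL); Incubation: compound pre-incubation 1 h before IL-6, then 6 h stimulation at 37 °C; Technique: luminescence from STAT3-driven luciferase reporter; Evaluation: % activation versus median of IL-6-stimulated wells; Controls: IL-6-only high control.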
STAT3 blocker: reduces IL-6 driven STAT3 reporter signal | inhibition, % at 5.5 µM | hit rate 0.89% among 190,000 | AID 862 | U3A cells, IL-6 STAT3-luciferase reporter, luminescence; host cell line lacks STAT1;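 active = inhibition above the mean inhibition across all screened compounds plus 3 SD, cut at about 44% in these data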;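 note: 0% = DMSO only wells and 100% = 100 µM nifuroxazide control wells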
APP 5'UTR act: APP 5'UTR luciferase reporter activation. activation, % at 2 µM. AID 1276. SH-SY5Y APP 5'UTR luciferase reporter, luminescence; zero percent = DMSO vehicle wells. hit rate 1% among 190,000;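 active = activation above a set limit, based on mean plus 3 SD of controls, cut at about 140% in these data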
STAT1 act: STAT1 signaling activation. NIH 3T3 STAT1-luciferase reporter, IFN-gamma, luminescence; 100% = IFN-gamma alone, no compound. hit rate 2.6% among 200,000. activation (% of control), % at 5.5 µM. AID 932;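 active = activation above the screen-wide mean activation plus 3 SD, cut at about 130% in these data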;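 note: raw ratio to IFN-gamma control signal so 100% means no change and 0% no light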
* hit, by the source's call; . = no result shown.

SMILES	NF-kB neuron act	STAT1 blocker	STAT3 activator	STAT3 blocker	APP 5'UTR act	STAT1 act
COc1cccc(NC(=O)CSC(N)=O)c1	1.4	-11	108	-11	-7	110
CC(C)c1nnc(NC(=O)c2cccc(NC(=O)C(F)(F)F)c2)s1	1	-45	103	-3	65	138*
CC(C)c1ccc(NC(=S)NNC(=O)c2cccs2)cc1	2.7	-50	100	7	81	144*
O=S1(=O)CCN2N=C(C3CC3)SC2=N1	1.1	2	99	7	-8	98
Cc1ccc(-n2ncc(Cl)c2C(=O)NC2CC2)cc1	3	-47	111	-8	98	141*
Cc1c(C(=O)OC2CCCC2)[nH]c2c1C(=O)CC(c1ccco1)C2 (centres undefined)	4.3*	0	120	-25	-94	97
CCOc1ccc(-c2ccc(SCc3ccccn3)nn2)cc1	1.1	-33	85	26	49	129*
Cc1cc(C)n(-c2ccc(C(=O)NC3=NCCS3)cc2)n1	2	-26	94	11	36	124
CCCOC(=O)c1ccc(NC(=O)CC(C)(C)C)cc1	5.5*	-50	112	-9	122	144*
COc1cccc(/C=C/C(=O)NCc2cn3cc(Cl)ccc3n2)c1	1.1	-5	107	0	9	103
COC(=O)C(CSCc1ccccc1)NC(=O)CSc1nc(N)cc(=O)[nH]1 (centres undefined)	1	7	99	12	4	92
Cc1ccc(C)[n+](CC(=O)c2ccc(-c3ccccc3)cc2)c1	0.74	23	96	6	1	78
Cc1nn(-c2nc3ccccc3[nH]2)c(=O)c2ccccc12	0.29	97*	8	112*	-74	9
CCCCCCCOc1ccc(-c2ccc(C#N)cn2)cc1	1.1	-9	99	-1	6	108
O=C(COC(=O)C1CC1)Nc1ccc(N=Nc2ccccc2)cc1	1.2	-38	94	6	101	136*
CC(C(=O)Nc1ccccc1-c1ccccc1)N(C)Cc1nc2ccccc2c(=O)[nH]1 (centres undefined)	1.1	2	102	0	3	98
Cc1cccc(NC(=O)Cn2nnc3ccccc32)c1	2.6	-36	112	-7	45	130*
Cc1c(C(=O)Oc2ccc(F)cc2)sc2ncn(Cc3cccc(F)c3)c(=O)c12	0.97	-7	96	5	8	106
Clc1ccc(/C=C/c2nc3ccccc3[nH]2)cc1	3.8*	53*	27	94*	.	52
O=C1OC(c2ccccc2)=N/C1=C\N1CCCCC1	2.4	-47	127	-26	93	143*
COCCn1c(SCC(=O)Nc2sccc2C(N)=O)nnc1-c1ccncc1	1.9	0	101	1	-4	99
O=C(NCc1ccccc1)c1cccc(COc2cc(Cl)ccc2Cl)c1	1.5	-39	109	-12	21	135*
COC(=O)c1ccc2nc(NC(=O)C3CCCCC3)sc2c1	1.6	-26	107	-2	141*	124
Cc1occc1C(=O)N/N=C/C(Br)=C/c1ccccc1	6.4*	-54	81	24	155*	148*
Fc1ccc(CSc2nc3ncccc3[nH]2)cc1	1.5	-3	91	19	27	103
SMILES	NF-kB neuron act	STAT1 blocker	STAT3 activator	STAT3 blocker	APP 5'UTR act	STAT1 act
CC(C)(C)SCCNC(=O)c1ccccc1	1.8	-30	120	-24	.	139*
COc1ccc(Nc2nc(N)nc(CSC(=S)N3CCOCC3)n2)cc1	1.8	-49	113	-10	12	142*
CC(=O)c1c(C)[nH]c(C(=O)OCc2c(F)cccc2Cl)c1C	1.3	24	69	41	5	76
O=C(NC1CCCCC1)N1CCc2ccccc21	2.4	-32	99	5	52	129*
C/C(=N\Nc1cccc2cccnc12)c1ccccn1	0.97	41*	48	68*	272*	61
COc1ccc(-c2nn(-c3ccccc3)cc2CO)cc1	1.4	-1	99	7	16	101
Cc1ocnc1C(=O)Nc1ccc(Cl)cc1	1.8	-33	97	6	28	131*
CN=c1scc(-c2ccc(F)cc2)n1/N=C/c1ccc(O)c(O)c1	0.96	47*	104	-4	-37	55
COC(=O)CC(=O)CSc1nc2c(cc1C#N)CCCCC2	5*	-19	96	8	38	118
C=CCNC(=O)c1c(Cl)cnn1-c1ccc(C)cc1	3.2	-45	101	4	104	139*
COc1ccccc1-n1nc(C)c(-c2ccccc2)c1N	0.91	0	96	8	4	99
CNC(=O)c1ccsc1NC(=O)c1ccc2c(c1)CCCC2	0.94	-34	122	-25	63	131*
COc1ccc(NC(=O)CNc2ccc(C#N)cc2)cc1	1.2	-11	83	25	22	110
Cc1cc2c(nc1C)CCCN2C[C@@H](C)O/N=C1/[C@H]2CCn3c(=O)n(-c4ccccc4)c(=O)n3[C@H]2[C@H](O)[C@@H]2O[C@H]12	3.4*	0	103	-6	-11	100
O=C(Nc1ccc(Br)cc1)C(c1ccccc1)c1ccccc1	1	3	102	-2	-5	96
O=C(c1ccccc1)n1ccc(-c2cnc(-c3ccccc3)s2)n1	6*	-25	81	28	141*	123
CCS(=O)(=O)Nc1ccc(-c2nc3cccnc3s2)cc1	2	12	.	.	197*	88
O=C(Nc1ccccc1C(=O)O)c1ccc2ccccc2n1	1.8	0	118	-11	23	100
C(=N\Nc1nc2ccccc2[nH]1)/c1ccc2c(c1)OCO2	4.1*	-46	91	20	149*	141*
COc1ccc(OCc2nnc(SCC(=O)c3c(N)n(C)c(=O)n(C)c3=O)n2-c2ccccc2F)cc1	1.1	-4	100	7	-11	103
COc1ccc(Oc2nnnn2-c2ccccc2)cc1	2.1	-7	94	10	3	106
Cc1cc(C(=O)COC(=O)CCc2nc3ccccc3s2)c(C)n1C	0.97	-1	99	6	9	101
COc1cccc(N(CC(=O)N2CCN(C)CC2)S(=O)(=O)c2ccc(C)cc2)c1	1.1	1	106	-2	-9	99
Cc1ccc(Cn2ccnc2C(=O)Nc2ccccc2)cc1	1.1	-48	109	-4	85	142*
CC(=O)N1CCN(c2ccc(Nc3ncnc4c3oc3ccccc34)cc2)CC1	0.45	3	71	41	.	97
COc1ccc(N2C(=O)C3C(c4ccc(C(=O)O)cc4)NC(Cc4ccccc4)(C(=O)O)C3C2=O)c([N+](=O)[O-])c1 (centres undefined)	1.1	-6	98	7	-1	103
CCc1ccc(CNc2ccc3c(c2)ncn3C)cc1	2.4	-53	111	-5	102	148*
C/C(=N/NC(=O)c1ccoc1C)c1ccc(NC(=O)c2ccncc2)cc1	2.1	-46	107	-10	125	143*
C/C(=N/NC(=O)c1ccoc1C)c1ccc(N2CCOCC2)cc1	1.8	-51	99	4	202*	146*

Bioassay records as filed in PubChem BioAssay.
